According to ChEMBL document CHEMBL1165965, “Synthesis and structure-activity relationships of 1,2,3,4-tetrahydropyrido[2,3-b]pyrazines as potent and selective inhibitors of the anaplastic lymphoma kinase” (Bioorg Med Chem, 2010):

Experiments:
[1] = biological target: Serine/threonine-protein kinase PLK1 (Homo sapiens) (UniProt P53350); test: Inhibition of PLK1 at 1 uM
[2] = biological target: Protein kinase C delta type (Homo sapiens) (UniProt Q05655); test: Inhibition of PRKCD at 1 uM
[3] = biological target: T1, Serine/threonine-protein kinase D2 (Homo sapiens) (UniProt Q9BZL6); test: Inhibition of PRKD2 at 1 uM
T1 sequence (whole entry): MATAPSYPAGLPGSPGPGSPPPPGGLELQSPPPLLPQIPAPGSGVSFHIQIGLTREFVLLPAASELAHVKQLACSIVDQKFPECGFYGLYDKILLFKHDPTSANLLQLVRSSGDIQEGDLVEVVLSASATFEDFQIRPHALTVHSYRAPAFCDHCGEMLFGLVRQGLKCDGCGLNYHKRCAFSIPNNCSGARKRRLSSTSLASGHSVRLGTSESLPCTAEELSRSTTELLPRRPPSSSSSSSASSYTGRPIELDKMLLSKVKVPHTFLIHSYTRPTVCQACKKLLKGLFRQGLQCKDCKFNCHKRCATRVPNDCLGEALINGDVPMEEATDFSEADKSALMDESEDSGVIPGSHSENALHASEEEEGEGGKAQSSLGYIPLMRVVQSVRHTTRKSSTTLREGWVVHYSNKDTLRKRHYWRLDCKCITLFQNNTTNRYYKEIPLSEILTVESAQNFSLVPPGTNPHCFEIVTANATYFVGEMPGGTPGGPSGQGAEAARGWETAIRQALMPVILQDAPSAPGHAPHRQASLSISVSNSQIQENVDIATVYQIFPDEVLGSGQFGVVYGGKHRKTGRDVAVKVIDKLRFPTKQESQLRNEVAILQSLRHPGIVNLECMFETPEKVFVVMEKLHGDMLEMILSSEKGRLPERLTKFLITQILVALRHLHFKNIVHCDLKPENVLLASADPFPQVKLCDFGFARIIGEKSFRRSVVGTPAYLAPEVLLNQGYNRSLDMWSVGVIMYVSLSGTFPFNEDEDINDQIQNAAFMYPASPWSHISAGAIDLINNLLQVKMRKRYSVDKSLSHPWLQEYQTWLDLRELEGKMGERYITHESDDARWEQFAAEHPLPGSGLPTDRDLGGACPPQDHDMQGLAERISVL

[4] = biological target: Dual specificity protein kinase CLK3 (Homo sapiens) (UniProt P49761); test: Inhibition of CLK3 at 1 uM
Chain of Dual specificity protein kinase CLK3 (Homo sapiens) (P49761 whole entry, looked up): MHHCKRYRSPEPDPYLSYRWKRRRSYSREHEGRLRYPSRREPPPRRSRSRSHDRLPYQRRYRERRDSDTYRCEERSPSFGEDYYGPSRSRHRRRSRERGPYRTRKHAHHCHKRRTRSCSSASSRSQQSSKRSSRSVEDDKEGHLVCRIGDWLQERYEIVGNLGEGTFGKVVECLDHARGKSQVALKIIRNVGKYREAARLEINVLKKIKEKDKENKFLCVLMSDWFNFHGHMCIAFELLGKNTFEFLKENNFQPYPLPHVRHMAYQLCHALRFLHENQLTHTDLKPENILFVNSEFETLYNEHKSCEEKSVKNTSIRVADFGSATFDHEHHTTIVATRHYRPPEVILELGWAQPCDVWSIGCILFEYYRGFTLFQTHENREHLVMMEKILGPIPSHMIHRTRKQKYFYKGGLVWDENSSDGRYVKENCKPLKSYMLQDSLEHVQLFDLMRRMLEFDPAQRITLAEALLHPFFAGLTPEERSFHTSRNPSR
Summary of the method: (§1)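 Single-concentration screen using Ambit Bioscience KINOMEscan technology across a panel of 250–400 kinases. Per-kinase inhibition from this screen was summarized as S(90), the fraction of kinases inhibited by more than 90%.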

[5] = biological target: T2, Phosphatidylinositol 3-kinase C2 domain-containing subunit gamma (Homo sapiens) (UniProt O75747); test: Inhibition of PIK3C2G at 1 uM
T2 sequence (whole entry): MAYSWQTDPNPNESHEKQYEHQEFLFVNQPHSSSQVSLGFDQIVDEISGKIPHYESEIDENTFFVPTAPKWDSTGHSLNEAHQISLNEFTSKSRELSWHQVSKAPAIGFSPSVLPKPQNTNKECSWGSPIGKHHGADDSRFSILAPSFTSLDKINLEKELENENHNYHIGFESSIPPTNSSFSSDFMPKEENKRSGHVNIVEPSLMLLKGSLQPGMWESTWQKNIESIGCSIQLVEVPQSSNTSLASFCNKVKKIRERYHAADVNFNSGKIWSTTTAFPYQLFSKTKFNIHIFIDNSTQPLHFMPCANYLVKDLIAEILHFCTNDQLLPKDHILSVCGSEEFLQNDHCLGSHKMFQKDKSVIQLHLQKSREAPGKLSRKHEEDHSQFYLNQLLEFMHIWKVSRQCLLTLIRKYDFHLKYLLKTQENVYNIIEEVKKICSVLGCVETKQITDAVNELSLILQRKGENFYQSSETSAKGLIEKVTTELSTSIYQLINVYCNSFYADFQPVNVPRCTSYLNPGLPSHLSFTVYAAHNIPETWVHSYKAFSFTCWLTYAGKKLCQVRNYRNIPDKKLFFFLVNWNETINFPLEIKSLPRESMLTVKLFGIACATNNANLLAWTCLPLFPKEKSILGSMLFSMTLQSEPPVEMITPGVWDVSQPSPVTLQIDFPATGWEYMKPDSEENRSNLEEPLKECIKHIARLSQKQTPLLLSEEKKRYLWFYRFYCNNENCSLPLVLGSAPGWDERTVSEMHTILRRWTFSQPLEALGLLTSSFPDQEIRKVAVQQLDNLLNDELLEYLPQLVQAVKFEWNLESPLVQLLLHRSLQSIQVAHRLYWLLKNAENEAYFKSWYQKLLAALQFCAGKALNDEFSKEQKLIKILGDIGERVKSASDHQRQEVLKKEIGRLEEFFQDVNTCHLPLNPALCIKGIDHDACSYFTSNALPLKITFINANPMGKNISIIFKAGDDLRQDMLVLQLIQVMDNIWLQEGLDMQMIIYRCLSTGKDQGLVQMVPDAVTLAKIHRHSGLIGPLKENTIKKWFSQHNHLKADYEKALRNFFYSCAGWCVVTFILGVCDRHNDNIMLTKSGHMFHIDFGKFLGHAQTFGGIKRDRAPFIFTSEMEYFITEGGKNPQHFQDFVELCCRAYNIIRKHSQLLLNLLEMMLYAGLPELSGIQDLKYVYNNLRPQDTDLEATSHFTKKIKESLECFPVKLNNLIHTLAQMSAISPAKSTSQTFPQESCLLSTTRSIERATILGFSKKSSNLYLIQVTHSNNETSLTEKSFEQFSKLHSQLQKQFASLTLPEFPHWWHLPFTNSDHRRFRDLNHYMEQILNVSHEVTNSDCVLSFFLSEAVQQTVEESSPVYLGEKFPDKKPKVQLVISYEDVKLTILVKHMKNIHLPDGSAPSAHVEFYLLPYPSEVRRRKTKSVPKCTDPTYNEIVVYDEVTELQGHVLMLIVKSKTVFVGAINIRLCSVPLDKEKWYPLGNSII

[6] = biological target: Epidermal growth factor receptor (Homo sapiens) (UniProt P04626+P00533+Q15303+P21860); test: Inhibition of EGFR S752-I759del mutant at 1 uM; type: protein assay; summary of the method: as §1

Measured: inhibition

Chain of Protein kinase C delta type (Homo sapiens) (Q05655 whole entry, looked up): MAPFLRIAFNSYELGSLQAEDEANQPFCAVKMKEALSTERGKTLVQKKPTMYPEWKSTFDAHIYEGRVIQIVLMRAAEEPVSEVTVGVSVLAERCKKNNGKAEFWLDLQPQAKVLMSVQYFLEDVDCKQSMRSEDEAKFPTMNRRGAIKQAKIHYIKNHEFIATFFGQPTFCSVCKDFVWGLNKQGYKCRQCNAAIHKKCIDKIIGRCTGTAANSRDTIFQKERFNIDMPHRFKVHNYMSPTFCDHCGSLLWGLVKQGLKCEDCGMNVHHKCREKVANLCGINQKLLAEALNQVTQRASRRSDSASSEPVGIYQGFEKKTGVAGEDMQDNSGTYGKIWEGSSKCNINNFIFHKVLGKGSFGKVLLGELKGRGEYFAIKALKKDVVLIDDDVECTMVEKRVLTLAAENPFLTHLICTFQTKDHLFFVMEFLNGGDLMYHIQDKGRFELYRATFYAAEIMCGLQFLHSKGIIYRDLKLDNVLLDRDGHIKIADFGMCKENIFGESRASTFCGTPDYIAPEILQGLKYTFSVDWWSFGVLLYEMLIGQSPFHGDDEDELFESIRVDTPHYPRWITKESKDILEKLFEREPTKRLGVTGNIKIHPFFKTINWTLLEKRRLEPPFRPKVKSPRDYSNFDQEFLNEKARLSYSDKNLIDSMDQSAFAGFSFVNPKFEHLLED
Chain of Serine/threonine-protein kinase PLK1 (Homo sapiens) (P53350 whole entry): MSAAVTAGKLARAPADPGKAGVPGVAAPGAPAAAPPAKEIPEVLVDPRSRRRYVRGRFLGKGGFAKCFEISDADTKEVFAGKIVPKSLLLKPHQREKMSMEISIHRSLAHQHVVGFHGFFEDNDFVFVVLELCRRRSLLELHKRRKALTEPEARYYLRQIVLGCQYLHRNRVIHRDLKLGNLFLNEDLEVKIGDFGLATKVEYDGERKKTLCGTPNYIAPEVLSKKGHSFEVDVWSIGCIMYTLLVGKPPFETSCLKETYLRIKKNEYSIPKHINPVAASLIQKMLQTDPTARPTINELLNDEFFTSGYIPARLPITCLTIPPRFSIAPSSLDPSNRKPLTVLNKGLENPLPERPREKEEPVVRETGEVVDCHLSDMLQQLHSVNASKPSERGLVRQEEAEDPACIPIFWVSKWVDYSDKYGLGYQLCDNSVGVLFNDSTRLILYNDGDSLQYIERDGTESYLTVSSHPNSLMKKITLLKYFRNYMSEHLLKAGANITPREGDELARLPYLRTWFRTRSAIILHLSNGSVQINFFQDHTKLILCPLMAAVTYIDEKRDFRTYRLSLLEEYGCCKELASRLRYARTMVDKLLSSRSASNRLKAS

FC(F)(F)c1ccc(Cl)cc1CN1CCNc2ncc(-c3ccnc(N4CCNCC4)c3)cc21
< 50%: all assays above

CN1CCN(c2ccc(-c3cnc4c(c3)N(Cc3cc(F)ccc3F)CCN4)cn2)CC1
< 50%: all assays above

CN1CCN(c2ccc(-c3cnc4c(c3)N(Cc3cc(Cl)ccc3Cl)CCN4)cn2)CC1
< 50%: all assays above

O=C(O)c1ccc(-c2cnc3c(c2)N(Cc2cc(Cl)ccc2C(F)(F)F)CCN3)cc1
not listed: [5]
< 50%: all other assays above

CN1CCN(c2ccc(-c3cnc4c(c3)N(Cc3cc(Cl)ccc3C(F)(F)F)CCN4)cn2)CC1
< 50%: all assays above

COC1CCN(C(=O)c2ccc(-c3cnc4c(c3)N(Cc3cc(Cl)ccc3C(F)(F)F)CCN4)cc2)CC1
not listed: [5]
< 50%: all other assays above

O=C(c1ccc(-c2cnc3c(c2)N(Cc2cc(Cl)ccc2C(F)(F)F)CCN3)cc1)N1CCC(N2CCCC2)CC1
not listed: [5]
< 50%: all other assays above

CN1CCN(c2ccc(-c3cnc4c(c3)N(Cc3c(F)ccc(F)c3Cl)CCN4)cn2)CC1
< 50%: all assays above

O=C(c1ccc(-c2cnc3c(c2)N(Cc2cc(Cl)ccc2C(F)(F)F)CCN3)cc1)N1CCCCC1
not listed: [5]
< 50%: all other assays above

CC(=O)N1CCN(c2cc(-c3cnc4c(c3)N(Cc3cc(Cl)ccc3C(F)(F)F)CCN4)ccn2)CC1
< 50%: all assays above
